Series [1] is described as follows: Cytotoxicity against human U87MG cells after 72 hrs by SRB assay. As to conditions: U-87 MG. It is filed as functional, cell-based, U-87MG ATCC. In general terms: Sulforhodamine B stains cellular protein and so reports cell mass.
Series [2] deals with HeLa. Put plainly: Cytotoxicity against human HeLa cells after 72 hrs by SRB assay. It is filed as functional, cell-based.
In series [3] the test system is NCI-H460. Put plainly: Cytotoxicity against human H460 cells after 72 hrs by SRB assay. Format: functional, cell-based. The conditions noted are these: NCI-H460, 72 h.
Series [4] has as its system NCI-H226. Put plainly: Cytotoxicity against human NCI-H226 cells after 72 hrs by SRB assay. Format: functional, cell-based. The conditions noted are these: NCI-H226, 72 h.
Series [5] in a line: Cytotoxicity against human H441 cells after 72 hrs by SRB assay. It is filed as functional, cell-based. As to conditions: NCI-H441, 72 h.
The subject of series [6] is A549. The experiment in a line: Cytotoxicity against human A549 cells after 72 hrs by SRB assay. Format: functional, cell-based. As to conditions: A549, 72 h.
Series [7] concerns MDA-MB-231. The experiment in a line: Cytotoxicity against human MDA-MB-231 cells after 72 hrs by SRB assay. It is filed as functional, cell-based. The conditions noted are these: MDA-MB-231, 72 h.
For series [8], the system named is MIA PaCa-2. The experiment in a line: Cytotoxicity against human MIAPaCa2 cells after 72 hrs by SRB assay. It is filed as functional, cell-based. The conditions noted are these: MIA PaCa-2, 72 h.
Series [9] in a line: Cytotoxicity against human MCF10A cells after 72 hrs by SRB assay. As to conditions: MCF-10A. Format: cell-based.
Series [10] concerns MEF. Put plainly: Cytotoxicity against MEF after 72 hrs by SRB assay. Format: cell-based. As to conditions: Mus musculus.
Series [11] has as its system Serum. Put plainly: Metabolic stability of the compound in fetal bovine serum assessed as conversion of SKI-1 after 16 hrs by HPLC analysis. The conditions noted are these: cattle. Format: ADME, cell-free, Bos taurus. In short, it runs like this:
(§1)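 Compound in DMSO, 1 mg/mL, added to 5 mL DMEM with 10% FBS (no cells) and shaken at 37 °C; samples at 0, 2, 16 and 72 h filtered and run on C18 HPLC; conjugate remaining and released parent SKI expressed as percentages of peak areas per time point.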

Series [12] in a line: Chemical stability of the compound assessed as compound remaining after 72 hrs by HPLC analysis. It is filed as physicochemical. In short, it runs like this: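 Compound in DMSO, 1 mg/mL, added to 5 mL serum-free DMEM (no cells) and shaken at 37 °C; samples taken at 0, 2, 16 and 72 h, filtered and analyzed by C18 HPLC; percentages of parent and conjugate peak areas calculated per time point.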

Series [13] is described as follows: Half life in C3H-HEJ mouse serum at 60 mg/kg, ip up to 16 hrs by HPLC analysis. Format: ADME, organism-based. More on the design: dose 60 mg/kg, route intraperitoneal.
Series [14] deals with Sphingosine kinase 1 (Homo sapiens) (UniProt Q9NYA1). The experiment in a line: Inhibition of Sphingosine kinase 1 in human HeLa cells at 1.25 uM pre-incubated for 24 hrs. Format: cell-based. In short, it runs like this: (§2)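 HeLa cells preincubated 24 h with compound or DMSO; cytosol (100,000g supernatant) at 10 µg protein incubated with 50 µM D-erythro-sphingosine, 200 µM ATP plus [γ-32P]ATP in pH 7.4 Tris buffer, 30 min, 37 °C; S1P resolved by TLC and quantified by scintillation counting; triplicate.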

For series [15] the target is unchanged. The experiment in a line: Inhibition of Sphingosine kinase 1 in human HeLa cells at >=5 uM pre-incubated for 24 hrs. Format: cell-based. In short, it runs like this:
as §2

Series [16] concerns Serum. The experiment in a line: Metabolic stability of the compound in fetal bovine serum assessed as conversion of SKI-2 after 2 hrs by HPLC analysis. It is filed as ADME, cell-free, Bos taurus. As to conditions: cattle. In short, it runs like this: as §1
For series [17], the system named is Serum. The experiment in a line: Metabolic stability of the compound in fetal bovine serum assessed as conversion of SKI-2 after 16 hrs by HPLC analysis. As to conditions: cattle. It is filed as ADME, cell-free, Bos taurus. In short, it runs like this: as §1
For series [18], the system named is Serum. Put plainly: Metabolic stability of the compound in fetal bovine serum assessed as conversion of SKI-2 after 72 hrs by HPLC analysis. The conditions noted are these: cattle. Format: ADME, cell-free, Bos taurus. In short, it runs like this: as §1
A short description of series [19]: Metabolic stability of the compound in fetal bovine serum assessed as compound remaining after 72 hrs by HPLC analysis. Format: ADME, cell-free, Bos taurus. As to conditions: cattle, read-out: Stability. In short, it runs like this:
as §1

The values below come from ChEMBL document CHEMBL1240447, “Synthesis and bioactivity of sphingosine kinase inhibitors and their novel aspirinyl conjugated analogs” (Eur J Med Chem, 2010).

Calls of active or inactive are those of the source.

In general, IC50 refers to the midpoint of a concentration-inhibition curve. Low values mean inhibition by little substance, high ones a need for much substance. As usually defined, the half-life is the time needed for the level to fall by half in the phase considered. Read a high half-life as slow loss.

Sphingosine kinase 1 (Homo sapiens), sequence (Q9NYA1 whole entry): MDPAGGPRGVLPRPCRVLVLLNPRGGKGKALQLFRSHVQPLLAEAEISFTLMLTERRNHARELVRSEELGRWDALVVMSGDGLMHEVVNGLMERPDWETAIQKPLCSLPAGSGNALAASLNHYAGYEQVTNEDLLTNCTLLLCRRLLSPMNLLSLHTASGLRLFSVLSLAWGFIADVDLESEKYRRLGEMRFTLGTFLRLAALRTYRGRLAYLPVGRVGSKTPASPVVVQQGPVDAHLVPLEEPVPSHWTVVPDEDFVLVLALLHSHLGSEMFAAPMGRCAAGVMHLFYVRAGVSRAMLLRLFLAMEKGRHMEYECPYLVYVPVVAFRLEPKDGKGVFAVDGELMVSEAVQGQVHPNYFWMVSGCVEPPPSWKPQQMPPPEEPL

On to `CC(=O)Oc1ccccc1C(=O)Oc1ccc2ccccc2c1/C=N/NC(=O)c1cc(-c2ccc3ccccc3c2)n[nH]1`, for which the IC50 in series [1] came to 1.5 µM; in [2] it was 1 µM; in series [3], 1.2 µM; in [4], 1.7 µM; in series [5] it was 0.6 µM; in series [6] it was 0.9 µM. In addition, the IC50 in series [7] was 1.3 µM; in series [8] it was 1.6 µM; in series [9], 2.6 µM; in series [10], 5.5 µM. Further, the Stability was 80% in [11] and “Stable” in series [12]. Also, the half-life in [13] was 10 h. Also, the outcome in series [14] and in [15] was Active.

As to `Oc1ccc(Nc2nc(-c3ccc(Cl)cc3)cs2)cc1`, the IC50 was determined as 10.7 µM in series [1]; 9.1 µM in series [2]; 9.2 µM in series [3]; 8.6 µM in series [4]; 8 µM in series [5]; 7.8 µM in series [6]. The IC50 was 8.2 µM in series [7], 7.7 µM in series [8], 14.5 µM in series [9] and 8.9 µM in series [10].

For the molecule `O=C(N/N=C/c1c(O)ccc2ccccc12)c1cc(-c2ccc3ccccc3c2)n[nH]1`, the IC50 in [1] stood at 1 µM; in [2], 1 µM; in [3] it was 3.2 µM; in series [4] it was 5.7 µM; in [5] it was 2 µM; in series [6], 3.8 µM. Besides, the IC50 came to 4.4 µM in series [7], 4.8 µM in series [8], 4.1 µM in [9] and 5 µM in series [10]. The same molecule showed a half-life in [13] of 7 h.

Take `CC(=O)Oc1ccccc1C(=O)Oc1ccc(Nc2nc(-c3ccc(Cl)cc3)cs2)cc1`: the IC50 in series [1] is 8.1 µM; in series [2], 11.2 µM; in [3], 9.1 µM; in series [4], 6.7 µM; in series [5], 5.7 µM; in series [6] it was 5.9 µM. The half-maximal inhibitory concentration (IC50) in series [7] was 8.4 µM; in series [8] it was 8.7 µM; in series [9], 11.3 µM; in series [10] it was 9.4 µM. For the same molecule, the Stability is 15% in series [16], 50% in series [17], 75% in [18] and “Stable” in series [12]. Also, the remaining at 72 h in series [19] was determined as 25%. Also, the result in series [14] and in series [15] was Active.
